High-throughput results (PubChem BioAssay)
D1 mod – D1 CRE-luciferase signal change, two-sided – cell-based, HEK293 D1, dopamine EC30, D1 allosteric modulator project, primary screen; dopamine EC30 potentiation; actives deviate in either direction; D(1A) dopamine receptor (Homo sapiens), P21728; B-score at 10 µM; 5.9% of 58,000 active;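 active = luminescence count or its row- and column-corrected plate score outside the 99.7% band of the plate's sample wells, on either side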
RORa activator – activators of orphan receptor RORA, primary screen, cell-based, luminescence. 1.5% of 65,000 active. Nuclear receptor ROR-alpha (Homo sapiens), P35398. activation, % at 10 µM. CHO-K1 Gal4-RORA LBD luciferase reporter; percent increase over mock-subtracted basal signal. AID 560, 2006;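 active = activation above the mean of all tested compounds plus 3 SD, cut at about 49% in these data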;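 note: 0% = DMSO-treated RORA cells and 100% = added signal equal to DMSO minus mock-transfected cells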
M1 ag – M1 muscarinic receptor agonists, primary screen, CHO-M1 cells, Fluo-4 calcium, agonist mode; Muscarinic acetylcholine receptor M1; Fluo-4 calcium fluorescence; active compounds read high; AID 626, 2007; B-score at 10 µM; 3% of 64,000 active;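 active = fluorescence rise, raw or as B-score row- and column-corrected plate score, outside the 99.7% band of its plate's samples, either direction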
M1 antag – antagonists of rat M1 muscarinic receptor. CHO-M1 cells, Fluo-4 calcium, ACh EC80 antagonist mode; active compounds read low. 3.4% of 64,000 active. B-score at 10 µM;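 active = calcium fluorescence response, raw or row-and-column corrected B-score, differing from the plate sample mean either way at a set confidence level, mostly lower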
mHtt clearance – clearance of mutant huntingtin inclusions, primary screen, imaging, HeLa Exon1htt(103Q)mCFP, confocal imaging; aggregate imaging; zero = plate's median compound well; inhibition, % at 1.5 µM; 0.42% of 47,000 active; AID 853, 2007;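 active = inhibition of aggregate fluorescence above about 70%, also judged a hit by eye on the cell image, limit read from the data, passing the limit was not always enough; inconclusive = no rule stated for this call; inactive = not judged a hit on image review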;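 note: cells exposed to compound for three days before fixation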
SF-1 act – activators of human SF-1, primary screen, cell-based, CHO-K1, Gal4-SF-1 LBD, luciferase luminescence; Steroidogenic factor 1 (Homo sapiens), Q13285; CHO-K1 Gal4-SF-1 LBD luciferase reporter; % increase over DMSO SF-1-specific signal; activation, % at 10 µM; 1.9% of 65,000 active;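 active = activation above the mean activation of all tested compounds plus 3 SD, cut at about 50% in these data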
Target sequence (Q13285 whole entry, looked up, the tested form may be a part): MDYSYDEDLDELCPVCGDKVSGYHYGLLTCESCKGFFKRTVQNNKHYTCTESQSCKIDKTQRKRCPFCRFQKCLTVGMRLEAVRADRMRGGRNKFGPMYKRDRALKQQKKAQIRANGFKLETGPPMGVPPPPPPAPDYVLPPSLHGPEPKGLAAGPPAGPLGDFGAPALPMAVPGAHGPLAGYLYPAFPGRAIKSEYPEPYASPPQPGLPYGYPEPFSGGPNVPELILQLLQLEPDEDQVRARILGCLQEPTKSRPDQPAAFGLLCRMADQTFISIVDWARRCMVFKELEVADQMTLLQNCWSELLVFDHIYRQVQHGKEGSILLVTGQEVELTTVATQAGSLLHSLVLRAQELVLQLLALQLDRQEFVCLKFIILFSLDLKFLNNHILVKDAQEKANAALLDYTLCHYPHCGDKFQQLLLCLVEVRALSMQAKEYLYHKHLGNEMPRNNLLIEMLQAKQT
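Material: CHO-K1 cells with Gal4–hSF-1 LBD chimera plus Gal4-driven luciferase / Input: 4,000 CHO-K1 cells per well / Incubation: compound exposure 20 h at 37 °C / Signal: luminescence read 15 min after SteadyLite luciferase reagent, after room-temperature equilibration / Read-out: percent activation versus DMSO / Benchmarks: DMSO negative control and −SF1 background wells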
An asterisk follows results filed as active; ? = inconclusive; . = no result given. In the library only some 11% were active in any assay of this set; here they are far more common.

SMILES	D1 mod	RORa activator	M1 ag	M1 antag	mHtt clearance	SF-1 act
O=C1CCn2nc(-c3ccc(Cl)cc3)cc2N1	0.89	61*	1.3	0.14	.	31
CCC1Oc2ccc(C)cc2N(CC(=O)NCCN2CCCCCC2)C1=O (centres undefined)	0.3	-16	-0.66	0.55	9	6
Cc1cc(N2CCCCC2)n2ncc(-c3ccccc3)c2n1	-3.1	29	0.26	0.044	-11	1
CCCCn1c(CN2CCN(c3cccc(Cl)c3)CC2)nc2c1c(=O)n(C)c(=O)n2C	-2.9*	-6	0.019	-0.44	.	-8
CC(=O)Nc1ccc(-c2cc3ccccc3o2)cc1	-2.6	2	-0.61	0.037	.	61*
O=C(CN1CCC(n2nnc3cc(F)ccc32)CC1)NC1CC1	0.22	-2	-0.99	0.16	.	1
O=C(c1cc2c(=O)n3ccccc3nc2s1)N1CCOCC1	0.76	24	0.58	0.34	.	60*
COc1cc(C(c2nnnn2C(C)(C)C)N2CCN(c3nc4ccccc4s3)CC2)ccc1O (centres undefined)	0.12	-9	-0.0058	-0.1	.	19
COC(=O)c1c(NC(=O)C2CCCO2)sc2c1CCC2 (centres undefined)	.	.	.	.	-9	.
COc1cccc(CNn2cnnc2)c1OCc1ccc(F)cc1	-4.9*	-10	-0.51	0.34	39	-2
CCC(=O)N1c2ccc(S(=O)(=O)CCC(=O)NC3CCCC3)cc2CC1C (centres undefined)	0.13	-16	-0.23	0.042	-28	20
C=CCOc1nc2c(c(=O)n(C)c(=O)n2C)n1Cc1ccccc1Cl	.	-23	0.79	-0.013	-48	-14
COc1ccccc1CNC(=O)CN(c1ccc(C)cc1)S(=O)(=O)c1c(C)n[nH]c1C	0.12	21	0.81	0.78	.	-8
CN1C(=O)C(O)(C2COC(C)(C)CC2=O)c2cc(Br)ccc21 (centres undefined)	-0.2	-18	0.14	-0.49	2	8
Fc1ccc(Br)cc1C1C=C(c2ccc(Br)s2)Nc2ncnn21 (centres undefined)	0.86	-12	20*	-0.37	.	-10
CCN(CC)CCOC(=O)c1ccc(N=CC2=C(O)CC(C)(C)CC2=O)cc1	-0.7	-17	-0.44	-1.1	.	-5
CCn1c(=O)c(C(=O)Nc2cccnc2)c(O)c2ccccc21	0.84	8	-0.048	-0.2	.	-3
COC(=O)c1ccc(C2C(C(=O)OC(C)C)=C(C)N=C3SCCC(=O)N32)cc1 (centres undefined)	0.39	3	-0.22	-0.13	.	-26
O=c1c2ccccc2nnn1CSc1nc2cc(Cl)ccc2c(=O)n1Cc1ccco1	-0.2	-6	-0.36	-0.63	24	-4
O=C(CSc1ccccn1)c1ccc(F)cc1	.	17	2.6	0.049	.	18
Cc1cc(N2CCCCC2)n2ncc(-c3ccc(Cl)cc3)c2n1	.	87*	0.76	-0.0062	.	62*
Cc1ccc(C)c2[nH]c(=O)c(CCNC(=O)c3ccc(S(=O)(=O)N(C)C)cc3)cc12	1.9	9	0.019	0.48	-80	-13
COc1ccc(OC)c(S(=O)(=O)Nc2ccc(O)c3ccccc23)c1	0.068	-28	0.59	0.49	44	-22
O=C(Cc1ccccc1)Nc1nc(-c2cccs2)cs1	0.89	67*	0.45	0.069	-27	44
CCCn1c2c(c(O)c(C(=O)NCCCN(CC)CC)c1=O)CCCC2	.	.	.	.	74*	.
SMILES	D1 mod	RORa activator	M1 ag	M1 antag	mHtt clearance	SF-1 act
CC(Sc1nc2ccccc2[nH]1)C(=O)O (centres undefined)	.	.	.	.	69	.
COc1ccccc1NC(=O)C1=C(C)Nc2nc(-c3cccs3)nn2C1c1cccnc1 (centres undefined)	-0.74	12	0.4	0.37	.	-30
CC(=O)Nc1ccc(S(=O)(=O)NC2=NCN(CCOC(=O)c3ccccc3)CN2)cc1	-5.2*	-17	-0.75	0.32	8	-4
CCCCCC(=O)OC(CN1CCCCC1)CN1CCCC1=O (centres undefined)	0.78	4	0.85	0.11	-42	-2
Cc1ccc2nc(NCc3ccccc3)[nH]c2c1	.	37	-0.86	0.27	.	68*
CCCCCn1c(=NC(C)=O)c(C#N)cc2c(=O)n3ccccc3nc21	1.3	-5	1.3	-0.19	44	2
Cc1cc(N)n(-c2ccccc2)n1	0.87	.	-1.5	-0.27	-38	.
O=C(Nc1ccc2ccccc2c1)c1cccnc1	-1.5	73*	0.59	0.28	?	66*
CC(=O)c1sc(NC(=O)c2ccco2)nc1-c1ccccc1	-0.76	40	0.44	-0.00051	-12	70*
CCOc1ccc2nc(N3CCC(C(=O)Nc4nnc(CC)s4)CC3)sc2c1	0.45	46	0.52	-0.14	.	67*
O=S(=O)(NCCN1CCCC1)c1cccc2cccnc12	0.29	-8	0.16	0.33	.	0
CCOC(=O)COc1ccc(S(=O)(=O)N2CCN(c3ccccc3F)CC2)cc1	0.52	15	0.24	-0.31	82*	-5
CC1CCN(CC(O)COc2ccc(F)cc2)CC1 (centres undefined)	-5.6*	21	-0.053	-0.46	.	-2
COc1ccc2cc(C3(C)NC(=O)NC3=O)ccc2c1 (centres undefined)	-0.79	1	0.37	2.4*	3	-11
O=C(Nc1ccc2c(c1)OCCO2)c1c(F)cccc1F	-1.8	47	-0.077	0.017	37	56*
O=C(c1ccccc1)N(Cc1ccco1)C1CCS(=O)(=O)C1 (centres undefined)	.	.	.	.	10	.
Cc1c(C(=O)Nc2cnccn2)oc2ccccc12	-1.9	45	0.59	0.25	-5	56*
COc1ccc(S(=O)(=O)N(C)CC(=O)NCc2cccnc2)cc1C	0.096	-9	-0.56	-0.91	39	-6
Cc1csc(NC(=O)CSc2nnc(Cn3c(=O)sc4ccccc43)n2-c2ccccc2)n1	3.2	-5	0.22	0.0034	-18	4
C=CCn1c(CCC(=O)O)ccc1-c1ccccc1	0.02	-7	-0.41	-0.0097	6	3
COc1ccc(C(=O)Nn2c(SCC(=O)NCc3ccco3)nc3ccccc3c2=O)cc1	-9.3*	-59	-1.1	-0.45	.	-62
O=C(COc1ccccc1)n1nc(-c2ccc(Cl)cc2)nc1NCc1ccco1	0.83	60*	-1.5	-0.24	17	31
CCOc1cccc(C(=O)Nc2nnc(-c3ccco3)s2)c1	-3.7*	4	-0.28	0.77	20	11
CC(NC(=O)Cn1nnc(-c2ccncc2)n1)c1ccccc1 (centres undefined)	.	.	.	.	-18	.
CCN(CCNC(=O)C1CCN(S(=O)(=O)c2cccc3nsnc23)CC1)c1ccccc1	-2.9*	-16	0.23	-1.3	15	-6
CCc1cc2c(NCC3CCCO3)nc(C)nc2s1 (centres undefined)	.	.	.	.	26	.
CCCCOc1ccc(-c2nnn(CC(=O)NCc3ccco3)n2)cc1	0.024	198*	-1.5	0.16	-18	37
O=C(c1cc2c(=O)oc3ccccc3c2s1)N1CCOCC1	-4.6*	46	.	.	33	29
COc1ccc(C(=O)n2c(-c3ccco3)nc3ccccc32)cc1	2.3	65*	0.87	-0.63	24	-7
COc1ccc(-n2ncc3c(Nc4cccc(C)c4)ncnc32)cc1	.	30	-0.31	0.16	.	80*
